Measurements taken from ChEMBL document CHEMBL5150070, “Tricyclic SpiroLactams Kill Mycobacteria In Vitro and In Vivo by Inhibiting Type II NADH Dehydrogenases” (J Med Chem, 2022).
≈ marks a conversion by molar mass, not a printed value. Calls of active or inactive are those of the source. The calls are words filed in the database; no cut-off is given here.

Assays:
[1] = target: Type II NADH:quinone oxidoreductase Ndh (Mycobacterium tuberculosis, UniProt P95160); assay: Inhibition of Mycobacterium tuberculosis recombinant type II NADH dehydrogenase ndh expressed in Escherichia coli assessed as rate of NADH oxidation in the presence of an electron acceptor menadione
Sequence of Type II NADH:quinone oxidoreductase Ndh (P95160 whole entry): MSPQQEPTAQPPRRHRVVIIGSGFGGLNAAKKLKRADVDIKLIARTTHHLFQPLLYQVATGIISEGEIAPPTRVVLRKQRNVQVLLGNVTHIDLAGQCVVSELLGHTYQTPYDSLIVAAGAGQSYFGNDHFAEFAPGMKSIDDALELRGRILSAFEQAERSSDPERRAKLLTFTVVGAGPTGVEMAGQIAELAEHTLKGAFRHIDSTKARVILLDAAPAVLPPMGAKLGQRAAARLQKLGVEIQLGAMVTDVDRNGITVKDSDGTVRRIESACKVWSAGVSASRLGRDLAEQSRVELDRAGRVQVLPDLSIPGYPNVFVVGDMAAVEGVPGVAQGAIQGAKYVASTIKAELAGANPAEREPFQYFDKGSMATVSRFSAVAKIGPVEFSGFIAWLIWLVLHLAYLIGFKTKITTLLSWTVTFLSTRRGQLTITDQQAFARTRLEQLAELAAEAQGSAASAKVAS
In short: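 Purified N-terminal MBP-tagged Mtb Ndh (Rv1854c) expressed in E. coli, 70 nM, with 500 µM NADH in 50 mM HEPES pH 7.1 (K₂HPO₄). Compound pre-incubated 15 min at 25°C, reaction started with 100 µM menadione. NADH oxidation followed at 340 nm every 60 s. Rate taken from linear slope; IC50 is the mean ± SD of at least 3 independent experiments.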

[2] = test system: Mycobacterium tuberculosis; assay: Antimycobacterial activity against Mycobacterium tuberculosis H37Rv assessed as reduction in bacterial cell growth by measuring resazurin reduction incubated for 6 days by fluorescence microplate based assay; format: functional; conditions: time 6 day
[3] = target: T1, Type II NADH:quinone oxidoreductase NdhA (Mycobacterium tuberculosis, UniProt P95200); assay: Inhibition of Mycobacterium smegmatis MC2 155 recombinant ndhA assessed as rate of NADH oxidation in the presence of an electron acceptor menadione; design: species or system Mycolicibacterium smegmatis
T1 sequence (P95200 whole entry): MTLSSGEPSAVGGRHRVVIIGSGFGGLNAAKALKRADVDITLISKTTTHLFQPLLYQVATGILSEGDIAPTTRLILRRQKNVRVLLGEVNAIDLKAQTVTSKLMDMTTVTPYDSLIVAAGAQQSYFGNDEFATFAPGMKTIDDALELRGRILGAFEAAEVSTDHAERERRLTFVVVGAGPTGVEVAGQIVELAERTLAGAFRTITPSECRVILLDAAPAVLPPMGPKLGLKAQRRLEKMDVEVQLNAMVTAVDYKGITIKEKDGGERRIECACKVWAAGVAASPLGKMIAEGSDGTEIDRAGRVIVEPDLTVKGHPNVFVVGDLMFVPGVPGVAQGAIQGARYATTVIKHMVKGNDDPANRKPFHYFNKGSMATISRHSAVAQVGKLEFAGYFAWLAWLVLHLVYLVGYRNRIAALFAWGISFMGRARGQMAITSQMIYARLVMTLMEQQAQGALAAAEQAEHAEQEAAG

Pseudomonas aeruginosa = assay: Antibiotic activity against Pseudomonas aeruginosa POA1 assessed as reduction in bacterial cell growth by measuring resazurin reduction incubated for 6 days by fluorescence microplate based assay; format: functional; conditions: POA1, 144 h, time 6 day
Mycobacterium marinum [4] = assay: In vivo antimycobacterial efficacy in Mycobacterium marinum expressing Wasabi infected zebrafish larvae assessed as prevention of bacterial infection foci at 0.25 to 2 ug/ml treated for 2 to 4 days after 1 day post infection; format: functional, organism-based; conditions: dose 0.25-2 µg/ml, time 2-4 day
In short: (§1)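 Golden mutant or Tg(mpeg1:mCherry) zebrafish embryos were dechorionated and anaesthetised in 0.016% tricaine. At 30 hpf, 2–3 nL containing about 200–250 cfu of Wasabi-expressing M. marinum M (pTEC15) was injected into the caudal vein. The inoculum was confirmed by plating on 7H10. Embryos were kept in E3 at 28.5 °C, 12 per well, to follow infection and survival.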

[5] = test system: Mycobacteroides abscessus; assay: Antibiotic activity against Mycobacterium abscessus CIP104536, Smooth variant assessed as reduction in bacterial cell growth by measuring resazurin reduction incubated for 6 days by fluorescence microplate based assay; format: functional; conditions: 144 h, time 6 day
Mycobacterium marinum [6] = assay: In vivo antimycobacterial efficacy in Mycobacterium marinum expressing Wasabi infected zebrafish larvae assessed as prolongation of survival treated for 4 days after 1 day post infection; format: functional, organism-based; conditions: dose 0.3-1.2 µM, time 4.0 day, DDE = dose-dependent effect; in short: as §1
Staphylococcus aureus = assay: Antibiotic activity against Staphylococcus aureus SH1000 assessed as reduction in bacterial cell growth by measuring resazurin reduction incubated for 6 days by fluorescence microplate based assay; format: functional; conditions: SH1000, 144 h, time 6 day
In short: (§2)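 E. coli BW25113, E. coli ΔtolC and S. aureus SH1000 were cultured and tested in cation-adjusted Mueller Hinton II broth. Viability was read by adding resazurin and measuring resorufin fluorescence at Ex 530 nm / Em 590 nm.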

[7] = test system: Mycobacterium tuberculosis; assay: Bactericidal activity against Non-replicating Mycobacterium tuberculosis ss18b-lux model assessed as decrease in luminescence at 10 to 10000 nM; format: functional, organism-based; conditions: dose 10-10000 nM, TDE = time-dependent effect
In short: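 Non-replicating streptomycin-starved 18b-lux (14-day starvation) diluted to OD600 0.15 in white 96-well plates with compound and incubated at 37°C. Luminescence read on days 1, 2, 5 and 7 and expressed relative to no-antibiotic controls (n ≥ 3).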

[8] = Toxicity in noninfected zebrafish larvae assessed as toxic effect; design: species or system Danio rerio; conditions: in vivo
Mycobacterium marinum [9] = assay: In vivo antimycobacterial efficacy in Mycobacterium marinum expressing Wasabi infected zebrafish larvae assessed as prevention of bacterial load using fluorescence pixel count determination at 0.5 ug/ml treated for 2 to 4 days after 1 day post infection; format: functional, organism-based; conditions: dose 0.5 µg/ml, time 2-4 day; in short: as §1
Mycobacterium marinum [10] = assay: In vivo antimycobacterial efficacy in Mycobacterium marinum expressing Wasabi infected zebrafish larvae assessed as prolongation of survival at 9.6 uM treated for 4 days after 1 day post infection; format: functional, organism-based; conditions: time 4.0 day; in short: as §1
[11] = Toxicity in noninfected zebrafish larvae assessed as larval development; design: species or system Danio rerio; conditions: in vivo
[12] = test system: Mycobacterium tuberculosis; assay: Bactericidal activity against replicating Mycobacterium tuberculosis H37Rv assessed as reduction in colony forming unit measured at 2 to 4 times of MIC after 1 to 2 weeks; format: functional; conditions: time 1-2 weeks
In short: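 Mid-log H37Rv in 7H9-GTy-OADC diluted to OD600 0.02 (~1×10⁶ cfu/mL) and exposed to compound in 96-well replica plates for 1 or 2 weeks. For the 3 lowest concentrations without visible growth, serial 10-fold dilutions plated on 7H11-OADC and cfu counted over 6 weeks at 37°C. Four independent experiments; log10 cfu/mL ± SD.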

[13] = test system: Mycobacterium tuberculosis; assay: Inhibition of Ndh2 in Mycobacterium tuberculosis assessed as increase in NADH/NAD+ ratio at 600 nM measured after 24 hrs
In short: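 Mid-log H37Rv diluted to OD600 0.3 and exposed to compound at 37°C for 2 and 24 h. Pellets extracted in 0.2 M HCl (NAD⁺) or 0.2 M NaOH (NADH), bead-milled, heated 55°C 10 min, neutralised. NAD/NADH-Glo luminescence read against an NADH standard curve, corrected for OD600. Three independent experiments, duplicate technical replicates.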

[14] = test system: Mycobacterium tuberculosis; assay: Antibiotic activity against Mycobacterium tuberculosis H37Rv assessed as reduction in bacterial cell growth by measuring resazurin reduction incubated for 6 days by fluorescence microplate based assay; format: functional; conditions: 144 h, time 6 day
[15] = Octanol/PBS partition coefficient, logD of compound at pH 7.4 measured after 2 hrs by shake flask method; format: physicochemical; conditions: octanol/water, pH 7.4, 2 h
In short: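 A 10 mM DMSO stock was diluted 50-fold into 1:1 octanol:PBS pH 7.4 and shaken gently for 2 h at room temperature. Each phase was diluted 50-fold in MeOH and quantified by LC-MS/MS. LogD = log of the octanol/PBS concentration ratio from mass signals. Run in triplicate.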

Escherichia coli [16] = assay: Antibiotic activity against Escherichia coli deltatolC BW25113 deltatolC assessed as reduction in bacterial cell growth by measuring resazurin reduction incubated for 6 days by fluorescence microplate based assay; format: functional; conditions: 144 h, time 6 day; in short: as §2
[17] = Metabolic stability in mouse liver microsomes; format: ADME, Microsome
[18] = test system: Mycobacterium tuberculosis; assay: Bactericidal activity against Non-replicating Mycobacterium tuberculosis ss18b-lux assessed as bacterial killing by measuring CFU after 1 week; format: functional, organism-based; conditions: time 1.0 weeks, DDE = dose-dependent effect
In short: (§3)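 Streptomycin-dependent 18b-lux starved of streptomycin for 14 days (OD600 reset to 0.2 on days 7 and 13) to become non-replicating. Diluted to OD600 0.15 on dispensed compound and held at 37°C. On day 7, active wells plated on 7H11-OADC with 50 µg/mL streptomycin and incubated up to 8 weeks for cfu.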

Mycobacterium marinum [19] = assay: In vivo antimycobacterial efficacy in Mycobacterium marinum expressing Wasabi infected zebrafish larvae assessed as prolongation of survival time at 4.8 uM treated for 4 days after 1 day post infection; format: functional; conditions: time 4 day
Mycobacterium marinum [20] = assay: Antibiotic activity against Mycobacterium marinum M strain assessed as reduction in bacterial cell growth by measuring resazurin reduction incubated for 6 days by fluorescence microplate based assay; format: functional; conditions: 144 h, time 6 day
Mycobacterium marinum [21] = assay: in vivo antimycobacterial efficacy in Mycobacterium marinum infected zebrafish larvae assessed as reduction in bacterial burden at 0.25 to 2 micog/ml measured after 2 to 4 days off post infection; format: functional, organism-based; conditions: time 2-4 day
Klebsiella pneumoniae = assay: Antibiotic activity against Klebsiella pneumoniae LMG 2095 assessed as reduction in bacterial cell growth by measuring resazurin reduction incubated for 6 days by fluorescence microplate based assay; format: functional; conditions: LMG 2095, 144 h, time 6 day
Mycobacterium avium = assay: Antibiotic activity against Mycobacterium avium TMC 724, ATCC-25291 assessed as reduction in bacterial cell growth by measuring resazurin reduction incubated for 6 days by fluorescence microplate based assay; format: functional; conditions: TMC 724, ATCC-25291, 144 h, time 6 day
Bacillus subtilis = assay: Antibiotic activity against Bacillus subtilis ATCC6633 assessed as reduction in bacterial cell growth by measuring resazurin reduction incubated for 6 days by fluorescence microplate based assay; format: functional; conditions: ATCC6633, 144 h, time 6 day
[22] = test system: Mycobacterium tuberculosis; assay: Antimycobacterial activity against Mycobacterium tuberculosis H37Rv infected in human A-THP1 macrophages assessed as viability of infected macrophages incubated for 96 hrs by fluorescence microplate assay; format: functional, organism-based
In short: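 THP-1 cells differentiated with 50 ng/mL PMA for 72 h, infected with log-phase H37Rv (MOI 10, 2 h), and extracellular bacteria killed with 50 µg/mL amikacin for 1 h. Cells detached and seeded at 5×10⁵/mL in RPMI-10% FBS with PMA onto pre-dispensed compound, 96 h at 37°C, 5% CO₂. Macrophage viability by 0.05% resazurin fluorescence.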

[23] = test system: Mycobacterium tuberculosis; assay: Inhibition of Ndh2 in Mycobacterium tuberculosis assessed as decrease in ATP concentration measured after 24 hrs; conditions: DDE = dose-dependent effect
In short: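 Log-phase H37Rv diluted to OD600 0.01 in complete 7H9 and exposed in 96-well plates to compound added from a 100× DMSO stock, at 37°C. ATP measured with BacTiter-Glo luminescence after 4 and 24 h; three independent experiments.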

Escherichia coli [24] = assay: Antibiotic activity against Escherichia coli BW25113 assessed as reduction in bacterial cell growth by measuring resazurin reduction incubated for 6 days by fluorescence microplate based assay; format: functional; conditions: BW25113, 144 h, time 6 day; in short: as §2
[25] = test system: Mycobacteroides abscessus; assay: Antibiotic activity against Mycobacterium abscessus CIP104536, Rough variant assessed as reduction in bacterial cell growth by measuring resazurin reduction incubated for 6 days by fluorescence microplate based assay; format: functional; conditions: 144 h, time 6 day
[26] = test system: Mycobacterium tuberculosis; assay: Bactericidal activity against Non-replicating Mycobacterium tuberculosis ss18b-lux assessed as decrease in colony forming unit measured at 4.8 uM after 1 weeks; format: functional; in short: as §3
Acinetobacter baumannii = assay: Antibiotic activity against Acinetobacter baumannii LMG-17978 assessed as reduction in bacterial cell growth by measuring resazurin reduction incubated for 6 days by fluorescence microplate based assay; format: functional; conditions: LMG-17978, 144 h, time 6 day
[27] = test system: Mycolicibacterium smegmatis; assay: Antibiotic activity against Mycobacterium smegmatis mc2155 assessed as reduction in bacterial cell growth by measuring resazurin reduction incubated for 6 days by fluorescence microplate based assay; format: functional; conditions: mc2155, 144 h, time 6 day

## CC(C)[C@H]1CO[C@]23CCN(Cc4ccc(Cl)cc4)C[C@H]2CCC(=O)N13
[1]
  IC50: 28 nM
[2]
  MIC98: 0.25 µM (≈ 0.0907 µg/mL)
[3]
  IC50: 96 nM

## CC(C)[C@H]1CO[C@]23CCN(Cc4ccc(OC(F)(F)F)cc4)C[C@H]2CCC(=O)N13
Pseudomonas aeruginosa
  MIC: > 100 µM
Mycobacterium marinum [4]
  Activity: Active
[5]
  MIC: 8.1 µM (≈ 3.34 µg/mL)
Mycobacterium marinum [6]
  Activity: Dde
Staphylococcus aureus
  MIC: > 100 µM
[7]
  Activity: Tde
[8]
  Activity: Non-Toxic
Mycobacterium marinum [9]
  Activity: Active
Mycobacterium marinum [10]
  Activity: Active
[11]
  Activity: Non-Toxic
[12]
  Activity: 0.8 log10CFU
[13]
  inhibition: Active
[14]
  MIC: 0.13 µM (≈ 0.0536 µg/mL)
[15]
  logD: 3.9
Escherichia coli [16]
  MIC: 100 µM (≈ 41.2 µg/mL)
[17]
  Drug metabolism: Metabolite_Detected
[18]
  Activity: Dde
Mycobacterium marinum [19]
  Time: 3 days
Mycobacterium marinum [20]
  MIC: 0.16 µM (≈ 0.066 µg/mL)
Mycobacterium marinum [21]
  Activity: Active
Klebsiella pneumoniae
  MIC: > 100 µM
Mycobacterium avium
  MIC: 0.38 µM (≈ 0.157 µg/mL)
Bacillus subtilis
  MIC: > 100 µM
[22]
  IC50: 360 nM
[23]
  inhibition: Dde
[2]
  MIC98: 0.13 µM (≈ 0.0536 µg/mL)
Escherichia coli [24]
  MIC: > 100 µM
[25]
  MIC: 8.1 µM (≈ 3.34 µg/mL)
[26]
  Activity: 1 log10CFU
Acinetobacter baumannii
  MIC: > 100 µM
[27]
  MIC: 1.3 µM (≈ 0.536 µg/mL)

## CC[C@H](C)[C@H]1CO[C@]23CCN(Cc4ccccc4)C[C@H]2CCC(=O)N13
[2]
  MIC98: 9.5 µM (≈ 3.25 µg/mL)

## CC[C@H]1CO[C@]23CCN(Cc4ccccc4)C[C@H]2CCC(=O)N13
[2]
  MIC98: 18.8 µM (≈ 5.91 µg/mL)
